Measured values from ChEMBL document CHEMBL4513216, “Probing the Open Global Health Chemical Diversity Library for Multistage-Active Starting Points for Next-Generation Antimalarials” (ACS Infect Dis, 2020).

assay: Toxicity liver stage against HepG2, at 10uM; type: cell-based; set-up: test concentration 10 uM, cell line HepG2-A16-CD81EGFP; conditions: human, HepG2-A16-CD81EGFP cells; read-out: INHIBITION
Procedure, shortened: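 Uninfected HepG2-A16-CD81EGFP cells, 3 × 10^3 per well, 1536-well, plated on prespotted compound at 10 μM final, parasite-free screening media added to match infected plates; puromycin 10 μM positive, DMSO 0.5% negative; run in parallel with 48 h PbLuc assay at 37 °C, 5% CO2; viability by CellTiter-Glo luminescence, normalized to controls.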

Going from `CC(C)Cc1cc(CC2(NCc3ccccc3Cl)COC2)no1` to `CC(C)CNC(=O)C1=NOC2(CCN(Cc3cccc(C#N)c3)C2)C1` (stereo not given), the cytotoxicity at 10 µM rises from -7.55% to 8.37%.

Compared with `Cc1cccnc1CNC[C@H]1Cn2cc(-c3ccccc3)nc2CO1`, `c1ccc(OCCN2CCC(c3nnc(-c4cccnc4)o3)CC2)cc1` is lower in cytotoxicity at 10 µM: -2.56% for the first, -27.9% for the second.

Going from `Cc1c(C(=O)N2CCN(C)CC2)n(C)c2ccc(Cl)cc12` to `CCCc1c(C(=O)N2CCN(c3nccc(OC)n3)CC2)cnn1C`, the cytotoxicity at 10 µM rises from -2.46% to 17.2%.

Going from `COC(=O)c1ccc(OC)c(Cn2cc(Br)cn2)c1` to `COc1ccccc1CN1C(=O)O[C@@H]2CN(c3nc(C)cnc3C)C[C@@H]21`, the cytotoxicity at 10 µM falls from 3.05% to 1.06%.

First: COC(=O)c1cc(C2CC2)nc2c(Cl)cnn12
Second: CCOc1cc(C)nc(N2CCN(C(=O)c3cc(Cl)c[nH]3)CC2)n1
The cytotoxicity at 10 µM of the first is higher: 14.7% for the first, 6.81% for the second.

Going from `COC(=O)CCn1ccc(=O)c2ccccc21` to `COc1ccnc(N(C)Cc2ccccc2O)n1`, the cytotoxicity at 10 µM rises from -6.84% to 2.29%.

Compared with `Cc1cc(N(C)C)nc(C2COCCN2Cc2nccn2C)n1` (stereo not given), `CN(C)c1ncc(-c2cncnc2)c(C2CNCCO2)n1` (stereo not given) is higher in cytotoxicity at 10 µM: -3.43% for the first, 1.69% for the second.

Going from `CCC(=O)N1CCC(c2nc(N3CCCC3)ncc2S(C)(=O)=O)CC1` to `CS(=O)(=O)N1CCC(c2nnc(CN3CCCC3)n2C2CC2)CC1`, the cytotoxicity at 10 µM falls from 3.86% to -6.6%.

First: COc1ccc(CN(C)CC2(O)CCNC2)cc1 (stereo not given)
Second: COc1ccccc1C1(CNCc2cccc(C#N)c2)CCOCC1
The cytotoxicity at 10 µM of the first is lower: -1.68% for the first, 6.37% for the second.

Going from `CN1CCCC(c2ccnc(C(=O)NC3CC3)c2)C1` (stereo not given) to `COCCn1ccnc1C1CCCN(C(=O)CSc2nnc(C)o2)C1` (stereo not given), the cytotoxicity at 10 µM rises from -29.5% to -4.3%.

Going from `CCCC(=O)N1CCCCC1c1nccc(C)n1` (stereo not given) to `CC1CCCN(C(=O)CCc2cccnc2)C1` (stereo not given), the cytotoxicity at 10 µM rises from -21% to -3.4%.

Going from `NC(=O)C1(c2cnccn2)CCCN1Cc1ccc(F)c(F)c1` (stereo not given) to `O=C(c1ccc2c(c1)CCO2)N1CCN(c2ncccn2)CC1`, the cytotoxicity at 10 µM rises from -14% to 8.92%.

Going from `CN1CC(=O)N(C2CCC2)Cc2c(NC3CCNCC3)ncnc21` to `c1cncc(CN2CCCC(Nc3ncnc4c3CCNCC4)C2)c1` (stereo not given), the cytotoxicity at 10 µM falls from 8.77% to 4.42%.

Compared with `COc1cccc([S+]([O-])CC(=O)NCc2cc(F)cc(F)c2)c1` (stereo not given), `Cc1cc(=O)n(C)cc1NC(=O)NCc1cccc(F)c1` is lower in cytotoxicity at 10 µM: -0.491% for the first, -5.3% for the second.

Going from `CC(NS(=O)(=O)CC1(C#N)CCCC1)c1cccc(-n2cccn2)c1` (stereo not given) to `N#Cc1ccc(CNCCn2cccn2)c(F)c1`, the cytotoxicity at 10 µM falls from 3.15% to -4.22%.

Compared with `FC(F)(F)Oc1cccc(CNCc2ccc(-n3cncn3)nc2)c1`, `Cc1ccc(N2CCC(c3cc(Cc4ccccc4)n[nH]3)CC2)nn1` is lower in cytotoxicity at 10 µM: 20.3% for the first, 3.53% for the second.

First: O=C1CCCN1CCCN1CCCC(Cn2cncn2)C1 (stereo not given)
Second: Cc1noc(C(C)N2CCN(CCCN3CCCC3=O)CC2)n1 (stereo not given)
The cytotoxicity at 10 µM of the first is higher: -1.82% for the first, -2.73% for the second.

Going from `CC(C)(C)C(=O)NCCC(=O)NS(=O)(=O)c1cccnc1` to `CN(Cc1ccncc1)C(=O)CCNS(=O)(=O)c1cccnc1`, the cytotoxicity at 10 µM rises from -3.15% to 0.541%.

Going from `CCN(Cc1ccoc1)c1ncc(S(N)(=O)=O)s1` to `Cc1cc(CS(=O)(=O)c2ccccc2)no1`, the cytotoxicity at 10 µM rises from 5.73% to 10.5%.

First: CC(NC(=O)N1CCc2sccc2C1)c1nncn1C (stereo not given)
Second: Cc1ccsc1CNc1ccc(C(=O)N2CCNC(=O)C2)cn1
The cytotoxicity at 10 µM of the first is lower: -8.6% for the first, 7.04% for the second.

First: O=C(c1cc2c([nH]c1=O)CCC2)N1CCCC1c1ccc(F)cc1 (stereo not given)
Second: COc1cccc2c1N(Cc1nc3c(cnn3C)c(=O)[nH]1)CCC2
The cytotoxicity at 10 µM of the first is lower: -6.14% for the first, -4.15% for the second.

First: O=C1c2ccccc2C(=O)N1CC(O)Cn1nc(-c2cccs2)oc1=O (stereo not given)
Second: O=c1[nH]c2cn(-c3cccc(F)c3)c(=O)n2n1Cc1ccccc1Cl
The cytotoxicity at 10 µM of the first is lower: -14.5% for the first, 4.9% for the second.

Going from `Cc1cc(Br)oc1C(=O)N1CCN(CC(N)=O)CC1` to `NC(=O)CN1CCCC1c1ccccc1Br` (stereo not given), the cytotoxicity at 10 µM rises from 0.658% to 4.01%.

Compared with `CC(=O)N1CCC(c2nc(Cc3ccccc3)no2)C1` (stereo not given), `CCn1ccnc1CN(C)C1CCCN(CCCc2ccccc2)C1` (stereo not given) is higher in cytotoxicity at 10 µM: 5.15% for the first, 7.35% for the second.

Going from `CCCS(=O)(=O)NCC(C)(O)c1ccsc1` (stereo not given) to `Cc1cccnc1CSCCCNS(C)(=O)=O`, the cytotoxicity at 10 µM falls from -1.7% to -15.1%.

First: O=C(Nc1nnc(C(F)F)s1)N[C@H](CCO)c1ccccc1
Second: O=C(NCC1(Sc2ccccc2)CC1)c1c[nH]nn1
The cytotoxicity at 10 µM of the first is higher: 1.88% for the first, -17.9% for the second.

Going from `Cc1cc(C(=O)NC2(c3cccc(F)c3)CCOCC2)no1` to `Cc1cc(CN2C[C@@H]3COC[C@]3(CNC(=O)c3ccco3)C2)no1`, the cytotoxicity at 10 µM falls from 1.42% to -71.1%.

Compared with `COc1ccc2c(c1)C(=O)N(C)C1(CCN(C(=O)OC(C)(C)C)CC1)N2`, `COCCC1COC2(CCN(C(=O)c3cccn3C)CC2)C1` (stereo not given) is lower in cytotoxicity at 10 µM: 25.1% for the first, -80.7% for the second.

Compared with `CCN(CC)S(=O)(=O)N1CCCC1c1nnc2n1CCCCC2` (stereo not given), `COC(C)(C)CNC(=O)C1CCC(=O)N(C2CCCC2)C1` (stereo not given) is higher in cytotoxicity at 10 µM: -6.83% for the first, -6.52% for the second.

First: Cc1noc(C)c1CNc1cccc(C(=O)N2CCCC(O)C2)c1 (stereo not given)
Second: Cc1ccc(-c2cc(CNC(=O)N3CCOC(C)C3)on2)cc1 (stereo not given)
The cytotoxicity at 10 µM of the first is higher: -6.08% for the first, -6.09% for the second.

Compared with `CS(=O)(=O)CCCN1CCOC2(CCc3ccccc32)C1` (stereo not given), `CC(C)COC1CCN(S(=O)(=O)Cc2cccc(F)c2)CC1` is higher in cytotoxicity at 10 µM: -5.14% for the first, -2.11% for the second.

Going from `OC(CN(Cc1ccccc1)Cc1cscn1)c1ccco1` (stereo not given) to `COCc1ncc(CN(Cc2ccco2)C(C)C(C)C)cn1` (stereo not given), the cytotoxicity at 10 µM falls from 5.04% to -0.0832%.

Compared with `CN(C(=O)COC1CCCC1)C1CCN(CC2CCOC2)CC1` (stereo not given), `O=C(C1CC(F)(F)C1)N1C[C@@H]2CN(CC3CCCC3)CCO[C@@H]2C1` is higher in cytotoxicity at 10 µM: -9.98% for the first, -8.02% for the second.

Compared with `Cc1noc(C)c1CN(C)Cc1nc(N)c2ccccc2n1`, `CN(C)c1nc2n(c(=O)n1)CCN2C(=O)Nc1ccccc1` is lower in cytotoxicity at 10 µM: 8.85% for the first, 4.73% for the second.

First: N#Cc1ccccc1CN(CC(N)=O)C1CCCC1
Second: O=C(C[C@@H]1COC[C@H]2CN(C3CCCC3)C[C@@H]12)NCc1cccnc1
The cytotoxicity at 10 µM of the first is higher: 10.4% for the first, 6.84% for the second.

Compared with `COCCO[C@H]1CCN(C(=O)c2cnccn2)[C@H]1Cc1ccncc1`, `COCCOc1ccc(C(=O)N2CCCC(n3cncn3)C2)cn1` (stereo not given) is higher in cytotoxicity at 10 µM: -70.3% for the first, -11.7% for the second.

Compared with `CN1CCN(Cc2ccncc2)Cc2cccnc21`, `Cn1cc(CN2CCc3ccc(=O)n(Cc4ccncc4)c3CC2)cn1` is higher in cytotoxicity at 10 µM: -72.7% for the first, 3.97% for the second.

Compared with `c1ccc(SCCN2CCCC(Cn3ccnc3)C2)cc1` (stereo not given), `Cc1cc(C)n(CC2CN(CCOc3cccc(C#N)c3)CCO2)n1` (stereo not given) is lower in cytotoxicity at 10 µM: 2.92% for the first, -10.9% for the second.

First: CS(=O)(=O)N1CC[C@]2(O)CCN(c3ccnc(N)n3)C[C@@H]2C1
Second: COc1cnc(N2CCN(C)CC2)nc1-c1ccnn1C
The cytotoxicity at 10 µM of the first is higher: 21% for the first, 0.868% for the second.

Going from `COCC(=O)N1CCC(C(=O)N(C)CCCc2nccn2C)CC1` to `Cc1cnc(NCCCN2CCCCC2CO)nc1` (stereo not given), the cytotoxicity at 10 µM falls from -1.81% to -7.17%.

Compared with `Cc1ccsc1-c1nccn1CCN1CCCOC1=O`, `Cn1nccc1C1CCN(CC(O)c2cccc(F)c2)CC1` (stereo not given) is lower in cytotoxicity at 10 µM: -4.68% for the first, -11.8% for the second.

First: O=C(CCNc1ncccn1)NCCOc1ccc2c(c1)CCC2
Second: CN(C)c1ncnc2c1CCN(C(=O)c1cccnc1)CC2
The cytotoxicity at 10 µM of the first is higher: -4.54% for the first, -79.8% for the second.

With `CCc1noc(C(C)N2CCN(Cc3nc(C)c(C)o3)CC2)n1` (stereo not given) the cytotoxicity at 10 µM was -1.71%.
